Assay [1] concerns the target T1, 5-hydroxytryptamine receptor 2C (Rattus norvegicus, UniProt P08909).
T1 sequence (P08909 whole entry): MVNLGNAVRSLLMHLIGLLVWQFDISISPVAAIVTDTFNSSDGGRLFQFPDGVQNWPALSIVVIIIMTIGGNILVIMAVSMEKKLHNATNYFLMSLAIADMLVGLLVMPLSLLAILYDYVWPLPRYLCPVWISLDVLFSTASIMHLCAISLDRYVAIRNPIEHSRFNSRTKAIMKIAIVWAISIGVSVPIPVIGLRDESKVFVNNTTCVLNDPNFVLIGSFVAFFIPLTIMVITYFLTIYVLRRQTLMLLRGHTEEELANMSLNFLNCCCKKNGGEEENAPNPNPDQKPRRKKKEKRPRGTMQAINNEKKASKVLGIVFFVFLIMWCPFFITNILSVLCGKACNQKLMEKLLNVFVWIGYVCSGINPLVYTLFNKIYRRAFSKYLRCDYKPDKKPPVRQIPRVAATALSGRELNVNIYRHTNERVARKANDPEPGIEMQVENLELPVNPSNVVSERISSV
The assay is described as follows: Binding affinity at cloned rat 5-hydroxytryptamine 2C receptor using [3H]DOI as radioligand. A digest of the protocol: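 Competition binding using harvested, frozen NIH-3T3 cells stably expressing rat 5-HT2C. Buffer 50 mM Tris, 0.5 mM EDTA, 10 mM MgCl2, pH 7.4. Incubated 60 min at 25 °C, then rapid filtration onto polyethylenimine-treated GF/B filters and scintillation counting. Nonspecific binding defined with 10 µM mianserin in the saturation assays.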

The target in assay [2] is 5-hydroxytryptamine receptor 2A (Rattus norvegicus) (UniProt P14842). The assay is described as follows: Percent maximal 5-HT stimulation at cloned rat 5-hydroxytryptamine 2A receptor (phosphoinositide hydrolysis study) at a conc of 100 uM.
Chain of 5-hydroxytryptamine receptor 2A (Rattus norvegicus) (P14842 whole entry): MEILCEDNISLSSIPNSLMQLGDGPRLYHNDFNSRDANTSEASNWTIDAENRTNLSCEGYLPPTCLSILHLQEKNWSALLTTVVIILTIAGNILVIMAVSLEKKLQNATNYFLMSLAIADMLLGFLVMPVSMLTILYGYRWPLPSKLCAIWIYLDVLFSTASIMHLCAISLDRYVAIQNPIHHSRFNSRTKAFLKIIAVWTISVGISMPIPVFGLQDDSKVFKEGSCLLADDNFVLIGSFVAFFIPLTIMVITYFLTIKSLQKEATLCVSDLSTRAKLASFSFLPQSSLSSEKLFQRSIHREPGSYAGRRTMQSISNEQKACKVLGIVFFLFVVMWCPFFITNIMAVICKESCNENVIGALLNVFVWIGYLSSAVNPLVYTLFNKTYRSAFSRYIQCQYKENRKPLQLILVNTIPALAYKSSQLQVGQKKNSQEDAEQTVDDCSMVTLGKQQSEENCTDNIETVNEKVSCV
Assay [3] concerns the target T2, 5-hydroxytryptamine receptor 2A (Rattus norvegicus, UniProt P14842). In words: Binding affinity at cloned rat 5-hydroxytryptamine 2A receptor using [3H]DOB as radioligand. The method, boiled down:
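Competition binding using harvested, frozen NIH-3T3 cells stably expressing rat 5-HT2A, serum-starved 5 h before harvest. Incubated 60 min at 25 °C, then rapid filtration onto GF/B filters pre-soaked in 0.3% polyethylenimine, and scintillation counting. Nonspecific binding defined with 10 µM cinanserin in the saturation assays.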

For assay [4], the target named is T2, 5-hydroxytryptamine receptor 2A. The assay is described as follows: Ability to stimulate phosphoinositide hydrolysis in NIH3T3 cells expressing the 5-hydroxytryptamine 2A receptor. It counts as cell-based.

Data on 15 compounds can be found in ChEMBL document CHEMBL1134366, “Enantiospecific synthesis and pharmacological evaluation of a series of super-potent, conformationally restricted 5-HT(2A/2C) receptor agonists” (J Med Chem, 2001).

Bounds are passed on as bounds.

T2 sequence (P14842 whole entry): as above

As a reminder, the Ki is a dissociation constant, usually derived from enzyme kinetics or from competition with a known ligand. High values mean lower affinity, low ones higher affinity. For orientation: EC50 means the concentration at which the effect is half-maximal. Lower therefore signals greater potency. As to `C[C@H](N)Cc1c2c(cc3c1OCC3)OCC2`, the inhibitory constant (Ki) in assay [1] worked out at 119 nM; in assay [3] it was 227 nM. In assay [2], this compound displayed a Max stimulation of 62%. In addition, the EC50 in assay [4] amounted to 2360 nM.

`C[C@H](N)Cc1c2ccoc2c(C(F)(F)F)c2ccoc12`: the Ki in assay [1] amounted to 0.69 nM; in assay [3], 0.32 nM. The Max stimulation in assay [2] worked out at 52%. In assay [4], this compound displayed an EC50 of 12 nM.

For `C[C@@H](N)Cc1c2c(cc3c1OCC3)OCC2`, the inhibition constant Ki was determined as 8.2 nM in assay [1] and 54.4 nM in assay [3]. This compound also showed a Max stimulation in assay [2] of 99%. In assay [4], this compound displayed an EC50 of 5650 nM.

For `C[C@@H](N)Cc1c2ccoc2cc2ccoc12`, the Ki in assay [1] turned out to be 0.79 nM; in assay [3], 1.5 nM. Moreover, the Max stimulation in assay [2] was 76%. Also, a half-maximal effect in assay [4] (EC50) was put at 590 nM.

`C[C@H](N)Cc1c2c(c(Br)c3c1OCC3)OCC2`: the Ki in assay [1] was determined as 1.1 nM; in assay [3], 2.6 nM. Moreover, the Max stimulation in assay [2] was 76%. In assay [4], this compound came in with an EC50 of 35 nM.

In the case of `C[C@H](N)Cc1c2ccoc2cc2ccoc12`, the Ki in assay [1] stood at 6 nM; in assay [3], 37.9 nM. In assay [2], this compound came in with a Max stimulation of 68%. The compound also displayed an EC50 in assay [4] of 650 nM.

As for `C[C@@H](N)Cc1c2ccoc2c(Br)c2ccoc12`, the figures for the Ki in assay [1] and in assay [3] were 0.11 nM and 0.31 nM, respectively. In assay [2], this compound returned a Max stimulation of 93%. In addition, the 50% effective concentration (EC50) in assay [4] is 2.7 nM.

For the compound `C[C@H](N)Cc1c2c(c(C(F)(F)F)c3c1OCC3)OCC2`, the Ki in assay [1] turned out to be 1.6 nM; in assay [3], 2 nM. The same compound yielded a Max stimulation in assay [2] of 60%. In assay [4], this compound displayed an EC50 of 30 nM.

As for `COc1cc(C(F)(F)F)c(OC)cc1CC(C)N` (configuration not stated), the Ki worked out at 3.78 nM in assay [1] and 2.2 nM in assay [3]. In addition, the Max stimulation in assay [2] turned out to be 86%. Further, in assay [4], the response was half-maximal at 68.4 nM (EC50).

Compound `COc1cc(CC(C)N)c(OC)cc1Br` (configuration not stated) yielded a Max stimulation in assay [2] of 79%.

For `C[C@@H](N)Cc1c2ccoc2c(C(F)(F)F)c2ccoc12`, the inhibitory constant (Ki) was 0.4 nM in assay [1] and 0.29 nM in assay [3]. The compound further had a Max stimulation in assay [2] of 60%. The compound also came in with an EC50 in assay [4] of 3.8 nM.

As to `C[C@@H](N)Cc1c2c(c(Br)c3c1OCC3)OCC2`, the Ki turned out to be 0.26 nM in assay [1] and 1.2 nM in assay [3]. The compound also showed a Max stimulation in assay [2] of 80%. The same compound yielded a concentration for a half-maximal effect (EC50) in assay [4] of 8.38 nM.

For `C[C@@H](N)Cc1c2c(c(C(F)(F)F)c3c1OCC3)OCC2`, the Ki was 1.9 nM in assay [1] and 0.7 nM in assay [3]. This compound also gave a Max stimulation in assay [2] of 69%. The compound also gave an EC50 in assay [4] of 28 nM.

Take `C[C@H](N)Cc1c2ccoc2c(Br)c2ccoc12`: the Ki in assay [1] is 0.25 nM; in assay [3] it was 0.68 nM. Besides, the Max stimulation in assay [2] stood at 79%. The compound further yielded an EC50 in assay [4] of 19 nM.

With `COc1ccc(OC)c(C[C@@H](C)N)c1`, the values for the Ki in assay [1] and in assay [3] were 520 nM and 2340 nM, respectively. Further, in assay [2], the Max stimulation is 16%. This compound showed a half-maximal effective concentration (EC50) in assay [4] of over 10000 nM.
